According to ChEMBL document CHEMBL1133091, “Syntheses and structure-activity relationships of 5,6,7, 8-tetrahydro-5,5,8,8-tetramethyl-2-quinoxaline derivatives with retinoic acid receptor alpha agonistic activity” (J Med Chem, 2000):

Columns and labels:
[1] = target: T1, Retinoic acid receptor beta (Homo sapiens) (UniProt P10826); assay: Transcriptional activation of Retinoic Acid Receptor beta (RAR beta); type: functional
T1 sequence (whole entry): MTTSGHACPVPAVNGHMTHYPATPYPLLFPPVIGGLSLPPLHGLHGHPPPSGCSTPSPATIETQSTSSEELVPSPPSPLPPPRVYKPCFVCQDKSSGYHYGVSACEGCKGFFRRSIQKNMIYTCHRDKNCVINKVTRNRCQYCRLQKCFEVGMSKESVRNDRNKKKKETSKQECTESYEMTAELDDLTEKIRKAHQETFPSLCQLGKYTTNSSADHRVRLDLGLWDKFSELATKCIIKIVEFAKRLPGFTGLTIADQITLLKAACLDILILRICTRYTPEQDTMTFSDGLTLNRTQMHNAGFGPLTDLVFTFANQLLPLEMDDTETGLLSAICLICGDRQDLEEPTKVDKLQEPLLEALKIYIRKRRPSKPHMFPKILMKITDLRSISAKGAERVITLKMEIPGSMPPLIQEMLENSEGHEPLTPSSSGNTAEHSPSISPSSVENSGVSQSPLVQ
Method in brief: (§1)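 Receptor and reporter vectors were lipofected into COS-1 cells. After 4 h the medium was changed to DMEM/10% FBS for 20 h. Cells were reseeded at 3 × 10⁴/well and compounds added 6 h later, in log dilutions from 3.0 × 10^-6 to 1.0 × 10^-10 M in duplicate. Supernatant PLAP activity was read after 48 h. EC30 (30% of maximal response) was normalized to ATRA.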

[2] = target: T2, Retinoic acid receptor alpha (Homo sapiens) (UniProt P10276); assay: Induction of HL-60 cell differentiation at Retinoic Acid Receptor alpha (RAR alpha); type: functional, cell-based
T2 sequence (whole entry): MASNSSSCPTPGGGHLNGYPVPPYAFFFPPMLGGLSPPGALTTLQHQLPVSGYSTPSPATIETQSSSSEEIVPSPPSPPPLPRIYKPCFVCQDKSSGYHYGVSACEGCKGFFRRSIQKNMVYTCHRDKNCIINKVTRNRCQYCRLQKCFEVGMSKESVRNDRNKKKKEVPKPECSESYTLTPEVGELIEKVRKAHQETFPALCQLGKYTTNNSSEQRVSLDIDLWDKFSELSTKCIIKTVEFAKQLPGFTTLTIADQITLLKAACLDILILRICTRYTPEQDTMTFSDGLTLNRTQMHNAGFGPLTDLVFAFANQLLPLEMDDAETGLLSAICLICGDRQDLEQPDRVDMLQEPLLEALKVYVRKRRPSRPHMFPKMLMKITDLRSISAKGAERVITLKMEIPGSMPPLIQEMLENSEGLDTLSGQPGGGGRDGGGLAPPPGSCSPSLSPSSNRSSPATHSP
Method in brief: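 HL60 cells (1 × 10⁵ in 1 mL RPMI1640) were exposed to compounds for 5 days, in log dilutions from 1.0 × 10^-5 to 1.0 × 10^-12 M in duplicate. Differentiation was read as cell-surface CD11b expression by FACS. Values are averages of at least two experiments.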

[3] = target: T2, Retinoic acid receptor alpha (Homo sapiens); assay: Transcriptional activation of Retinoic Acid Receptor alpha (RAR alpha); type: functional; method in brief: as §1
[4] = target: T3, Retinoic acid receptor gamma (Homo sapiens) (UniProt P13631); assay: (§2) Transcriptional activation of Retinoic Acid Receptor gamma (RAR gamma); method in brief: as §1
T3 sequence (whole entry): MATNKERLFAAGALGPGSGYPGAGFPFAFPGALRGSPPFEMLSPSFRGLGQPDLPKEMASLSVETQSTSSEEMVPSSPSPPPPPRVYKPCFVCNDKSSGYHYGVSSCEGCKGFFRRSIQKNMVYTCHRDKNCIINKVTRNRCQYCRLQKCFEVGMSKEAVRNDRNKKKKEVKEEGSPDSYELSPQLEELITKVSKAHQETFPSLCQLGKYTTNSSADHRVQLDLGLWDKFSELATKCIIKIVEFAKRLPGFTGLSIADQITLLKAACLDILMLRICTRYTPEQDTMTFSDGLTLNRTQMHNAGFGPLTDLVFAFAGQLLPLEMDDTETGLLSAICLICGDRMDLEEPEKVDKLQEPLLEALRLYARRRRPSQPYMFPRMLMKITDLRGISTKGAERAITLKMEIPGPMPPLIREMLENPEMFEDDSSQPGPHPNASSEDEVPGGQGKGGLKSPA

[5] = target: T1, Retinoic acid receptor beta (Homo sapiens); assay: Transcriptional activation in COS-1 cells expressing Retinoic Acid Receptor beta (RAR beta); type: functional, cell-based; method in brief: as §1
[6] = target: T3, Retinoic acid receptor gamma (Homo sapiens); assay: Transcriptional activation in COS-1 cells expressing Retinoic Acid Receptor gamma (RAR gamma); type: functional, cell-based
Method in brief: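 Receptor and reporter vectors were lipofected into COS-1 cells for 4 h, then cultured 20 h in DMEM/10% FBS. Cells were reseeded at 3 × 10⁴ per well. After 6 h, compound was added in log dilutions from 1.0 × 10^-10 to 3.0 × 10^-6 M in duplicate. Supernatant PLAP activity was read after 48 h. EC30 was normalised to ATRA EC30 (mean ± SEM).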

[7] = target: T4, Retinoic acid receptor gamma (Homo sapiens, UniProt P13631); assay: Binding affinity for Retinoic Acid Receptor gamma (RAR gamma)
T4 sequence (P13631 whole entry): T3 sequence (whole entry)
Method in brief: (§3)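 Competitive binding to individual RAR isoforms with [3H]ATRA as radioligand. IC50 for each receptor divided by the ATRA IC50 and reported as relative IC50 (mean ± SEM). nd means relative IC50 > 1000.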

[8] = target: T3, Retinoic acid receptor gamma (Homo sapiens); assay: as §2; type: functional; method in brief: as §1
[9] = target: T2, Retinoic acid receptor alpha (Homo sapiens); conditions: HL-60
[10] = target: T5, Retinoic acid receptor beta (Homo sapiens, UniProt P10826); assay: Binding affinity for Retinoic Acid Receptor beta (RAR beta)
T5 sequence (P10826 whole entry): T1 sequence (whole entry)
Method in brief: (§4)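 Competitive binding to each RAR isoform using [³H]ATRA as radioligand. IC50 for each receptor was divided by the ATRA IC50 on the same receptor to give relative IC50 (mean ± SEM). Values were labelled not detectable when relative IC50 > 1000.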

[11] = target: T6, Retinoic acid receptor alpha (Homo sapiens, UniProt P10276); assay: (§5) Binding affinity for Retinoic Acid Receptor alpha (RAR alpha); method in brief: as §3
T6 sequence (P10276 whole entry): T2 sequence (whole entry)

[12] = target: T6, Retinoic acid receptor alpha; assay: Binding affinity for Retinoic Acid Receptor alpha (RAR alpha).; method in brief: as §3
[13] = target: T2, Retinoic acid receptor alpha (Homo sapiens); assay: Transcriptional activation in COS-1 cells expressing Retinoic Acid Receptor alpha (RAR alpha); type: functional, cell-based; method in brief: as §1
[14] = target: T4, Retinoic acid receptor gamma; assay: Binding affinity for Retinoic acid receptor gamma; method in brief: as §4
[15] = target: T6, Retinoic acid receptor alpha; assay: as §5; remark: listed apart in the source
[16] = target: T2, Retinoic acid receptor alpha (Homo sapiens); conditions: COS-1

Cn1c(-c2ccc(C(=O)O)cc2)ccc1-c1cnc2c(n1)C(C)(C)CCC2(C)C
EC30 [1]: 14 nM
ED30 [2]: 240 nM
EC30 [3]: 38 nM
EC30 [4]: 120 nM

CC1(C)CCC(C)(C)c2cc(C(=O)Nc3ccc(C(=O)O)cc3)ccc21
EC30 [5]: 12 nM
EC30 [6]: 33 nM

CC1(C)CCC(C)(C)c2nc(-c3cc(-c4ccc(C(=O)O)cc4)c[nH]3)cnc21
EC30 [1]: 4.5 nM
IC50 [7]: 150 nM
EC30 [3]: 11 nM
EC30 [8]: 1.6 nM
ED30 [9]: 140 nM

CC1(C)CCC(C)(C)c2nc(-c3cc(-c4ccc(C(=O)O)cc4)cs3)cnc21
EC30 [1]: 0.5 nM
IC50 [10]: 4.5 nM
IC50 [11]: 2.4 nM
IC50 [7]: 2 nM
EC30 [3]: 0.87 nM
EC30 [8]: 0.72 nM
ED30 [9]: 9.5 nM

CC1(C)CCC(C)(C)c2nc(-c3cc(-c4ccc(C(=O)O)cc4)[nH]n3)cnc21
EC30 [1]: 0.85 nM
IC50 [10]: 290 nM
EC30 [3]: 1.7 nM
EC30 [8]: 3.9 nM
ED30 [9]: 2.1 nM

CC1(C)CCC(C)(C)c2cc(NC(=O)c3ccc(C(=O)O)cc3)ccc21
EC30 [5]: 48 nM
EC30 [6]: 150 nM

CC1(C)CCC(C)(C)c2nc(-c3cc(-c4ccc(C(=O)O)cc4)co3)cnc21
EC30 [1]: 0.18 nM
IC50 [10]: 2.5 nM
IC50 [11]: 19 nM
IC50 [7]: 27 nM
EC30 [3]: 0.35 nM
EC30 [8]: 0.76 nM
ED30 [9]: 0.21 nM

CC1(C)CCC(C)(C)c2nc(C(=O)Nc3ccc(C(=O)O)cc3)cnc21
EC30 [1]: 0.4 nM
IC50 [10]: 140 nM
IC50 [12]: 40 nM
EC30 [3]: 0.15 nM
EC30 [8]: 1.6 nM
ED30 [9]: 0.87 nM

CC1(C)CCC(C)(C)c2nc(-c3ccc(-c4ccc(C(=O)O)cc4)s3)cnc21
EC30 [1]: 0.73 nM
IC50 [10]: 36 nM
IC50 [11]: 130 nM
IC50 [7]: 17 nM
EC30 [3]: 15 nM
EC30 [8]: 2.1 nM
ED30 [9]: 40 nM

CC1(C)CCC(C)(C)c2nc(-c3ccc(-c4ccc(C(=O)O)cc4)[nH]3)cnc21
EC30 [13]: 0.32 nM
EC30 [5]: 2.5 nM
EC30 [6]: 20 nM
IC50 [10]: 230 nM
IC50 [11]: 2.2 nM
IC50 [14]: 310 nM
ED30 [9]: 0.11 nM

CC1(C)CCC(C)(C)c2cc(-c3ccc(-c4ccc(C(=O)O)cc4)[nH]3)ccc21
EC30 [5]: 3.9 nM
EC30 [6]: 3.5 nM
IC50 [10]: 100 nM
IC50 [15]: 0.45 nM
IC50 [14]: 21 nM
ED30 [9]: 0.54 nM
EC30 [16]: 0.34 nM

CC1(C)CCC(C)(C)c2nc(-c3ccc(-c4ccc(C(=O)O)cc4)o3)cnc21
EC30 [1]: 0.38 nM
IC50 [10]: 39 nM
IC50 [11]: 32 nM
IC50 [7]: 4.6 nM
EC30 [3]: 1.8 nM
EC30 [8]: 1.5 nM
ED30 [9]: 2.1 nM

CC1(C)CCC(C)(C)c2nc(-c3c[nH]c(-c4ccc(C(=O)O)cc4)n3)cnc21
EC30 [1]: 40 nM
ED30 [2]: 20 nM
EC30 [3]: 80 nM
EC30 [4]: 39 nM

CC1(C)CCC(C)(C)c2nc(-c3csc(-c4ccc(C(=O)O)cc4)n3)cnc21
EC30 [1]: 0.39 nM
IC50 [10]: 21 nM
IC50 [11]: 83 nM
IC50 [7]: 3.6 nM
EC30 [3]: 5.2 nM
EC30 [8]: 0.34 nM
ED30 [9]: 11 nM
